Test results: ChEMBL document CHEMBL2321803, “Antitrypanosomal lead discovery: identification of a ligand-efficient inhibitor of Trypanosoma cruzi CYP51 and parasite growth” (J Med Chem, 2013)
Calls of active or inactive are those of the source. The rule behind the calls is not given here.

Experiments:
[1] = system: Trypanosoma cruzi; assay: Antitrypanosomal activity against Trypanosoma cruzi trypomastigote infected in mouse NIH/3T3 cells after 96 hrs by luciferase reporter gene assay; conditions: NIH/3T3, 96 h
[2] = molecular target: Sterol 14-alpha demethylase (Trypanosoma cruzi (strain CL Brener), UniProt Q7Z1V1); assay: Binding affinity to Trypanosoma cruzi recombinant full length CYP51 by spectrophotometric analysis
Chain of Sterol 14-alpha demethylase (Q7Z1V1 whole entry): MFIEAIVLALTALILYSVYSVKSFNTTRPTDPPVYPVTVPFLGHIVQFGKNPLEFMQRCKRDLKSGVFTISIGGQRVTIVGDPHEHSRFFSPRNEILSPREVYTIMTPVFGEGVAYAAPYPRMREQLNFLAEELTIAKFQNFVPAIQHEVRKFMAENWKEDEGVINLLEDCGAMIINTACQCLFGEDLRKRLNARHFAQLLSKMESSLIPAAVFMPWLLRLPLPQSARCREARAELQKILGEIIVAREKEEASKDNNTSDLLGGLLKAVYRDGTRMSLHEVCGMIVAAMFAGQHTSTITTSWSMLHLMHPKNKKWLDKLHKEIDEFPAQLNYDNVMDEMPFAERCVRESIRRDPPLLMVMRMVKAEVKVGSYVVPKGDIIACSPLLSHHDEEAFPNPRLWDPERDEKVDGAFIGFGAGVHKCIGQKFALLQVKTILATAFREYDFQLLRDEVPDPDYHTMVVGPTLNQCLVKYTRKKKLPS
Outline: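 Purified full-length T. cruzi CYP51 (2 μM) was titrated with ligand at 0.5–10 μM, recording type 2 difference spectra at 350–450 nm, 25 °C. Apparent Kd came from ΔA425–390 versus free ligand, fitted to a rectangular hyperbola.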

[3] = Selectivity index, ratio of EC50 for mouse NIH/3T3 cells to EC50 for Trypanosoma cruzi trypomastigote; assay type: toxicity, cell-based, NIH3T3; conditions: read-out: Ratio EC50
[4] = system: NIH3T3; assay: Cytotoxicity against mouse NIH/3T3 cells; assay type: cell-based
Outline: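 Counterscreen on uninfected NIH 3T3 cells grown in DMEM with 10% FBS at 37 °C and 5% CO₂, run alongside the 96 h infection assay. EC50 is the mean of three independent experiments performed on different days.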

[5] = system: Trypanosoma cruzi; assay: Antitrypanosomal activity against Trypanosoma cruzi trypomastigote infected in mouse NIH/3T3 cells at 9.5 uM incubated for 3 days post infection by DAPI-staining based immunofluorescence assay; assay type: functional, organism-based; conditions: NIH3T3
Outline: (§1)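 NIH-3T3 cells on coverslips were infected 2 h with trypomastigotes (Tulahuen β-gal or Y luciferase), washed, then given drug for 3 days. Cells were fixed in 4% paraformaldehyde, permeabilised with Triton X-100 and stained with rabbit anti-T. cruzi (1:2000) plus Alexa 488 secondary and DAPI. Imaged at 60× oil, 50 fields per condition.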

[6] = system: Trypanosoma cruzi; assay: Antitrypanosomal activity against Trypanosoma cruzi Y infected in mouse NIH/3T3 cells after 48 to 72 hrs by luciferase reporter gene assay
[7] = system: Trypanosoma cruzi; assay: Antitrypanosomal activity against Trypanosoma cruzi Tulahuen infected in mouse NIH/3T3 cells after 48 to 72 hrs by beta-galactosidase reporter gene assay
[8] = system: Caco-2; assay: Permeability across human Caco2 cells; assay type: ADME, cell-based
[9] = molecular target: T1, hERG (KCNH2) (Homo sapiens, UniProt Q12809); assay: Inhibition of human ERG at 10 uM relative to control
T1 sequence (Q12809 whole entry): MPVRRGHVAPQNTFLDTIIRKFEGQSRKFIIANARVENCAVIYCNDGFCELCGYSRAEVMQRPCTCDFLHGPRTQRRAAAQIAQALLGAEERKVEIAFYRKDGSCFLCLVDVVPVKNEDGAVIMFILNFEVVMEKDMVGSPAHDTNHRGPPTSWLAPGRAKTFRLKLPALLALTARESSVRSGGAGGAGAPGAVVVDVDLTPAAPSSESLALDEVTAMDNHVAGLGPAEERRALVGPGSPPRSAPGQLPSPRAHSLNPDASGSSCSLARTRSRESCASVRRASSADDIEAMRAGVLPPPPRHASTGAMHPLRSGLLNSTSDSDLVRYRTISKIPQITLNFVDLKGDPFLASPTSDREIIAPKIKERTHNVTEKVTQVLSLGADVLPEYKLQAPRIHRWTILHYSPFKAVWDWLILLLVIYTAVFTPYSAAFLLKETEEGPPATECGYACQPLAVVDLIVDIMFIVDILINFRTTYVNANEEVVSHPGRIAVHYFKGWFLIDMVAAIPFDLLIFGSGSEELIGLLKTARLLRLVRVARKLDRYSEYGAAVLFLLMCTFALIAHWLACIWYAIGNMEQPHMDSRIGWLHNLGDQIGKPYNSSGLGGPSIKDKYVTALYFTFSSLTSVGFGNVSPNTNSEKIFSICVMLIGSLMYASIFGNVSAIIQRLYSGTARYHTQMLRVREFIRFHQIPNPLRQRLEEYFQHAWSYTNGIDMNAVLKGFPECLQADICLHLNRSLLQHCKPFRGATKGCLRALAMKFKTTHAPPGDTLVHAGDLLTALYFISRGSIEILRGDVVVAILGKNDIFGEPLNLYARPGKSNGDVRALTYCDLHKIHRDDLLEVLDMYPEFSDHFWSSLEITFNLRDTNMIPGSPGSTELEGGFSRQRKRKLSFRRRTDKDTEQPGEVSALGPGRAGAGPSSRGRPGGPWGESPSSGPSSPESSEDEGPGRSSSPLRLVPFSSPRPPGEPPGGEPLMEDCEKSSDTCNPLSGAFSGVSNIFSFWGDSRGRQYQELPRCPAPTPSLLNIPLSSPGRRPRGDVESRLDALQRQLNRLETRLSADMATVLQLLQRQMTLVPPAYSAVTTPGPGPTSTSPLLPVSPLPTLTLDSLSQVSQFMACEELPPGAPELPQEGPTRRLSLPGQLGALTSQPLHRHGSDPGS

[10] = molecular target: T1, hERG (KCNH2); assay: Inhibition of human ERG at 1 uM relative to control
[11] = system: Plasma; assay: Metabolic stability in human plasma after 1 to 4 hrs; assay type: ADME, cell-free
[12] = system: Plasma; assay: Plasma protein binding in human; assay type: ADME, cell-free
[13] = system: Plasma; assay: Metabolic stability in mouse plasma after 1 to 4 hrs; assay type: ADME, cell-free
[14] = system: Plasma; assay: Plasma protein binding in mouse; assay type: ADME, cell-free
[15] = Metabolic stability in human microsomes after 20 mins in presence of ketoconazole; assay type: ADME, Microsome
Outline: (§2)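 Liver microsomes (human, mouse or rat), with or without CYP inhibitor. Read-out is percent of compound metabolized at 20 min.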

[16] = Metabolic stability in rat microsomes after 20 mins in presence of ketoconazole; assay type: ADME, Microsome
Outline: as §2

[17] = Metabolic stability in mouse microsomes after 20 mins in presence of ketoconazole; assay type: ADME, Microsome
Outline: as §2

[18] = Metabolic stability in human microsomes after 20 mins in presence of quinidine; assay type: ADME, Microsome
Outline: as §2

[19] = Metabolic stability in rat microsomes after 20 mins in presence of quinidine; assay type: ADME, Microsome
Outline: as §2

[20] = Metabolic stability in mouse microsomes after 20 mins in presence of quinidine; assay type: ADME, Microsome
Outline: as §2

[21] = Metabolic stability in human microsomes after 20 mins; assay type: ADME, Microsome; conditions: read-out: Stability
Outline: as §2

[22] = Metabolic stability in rat microsomes after 20 mins; assay type: ADME, Microsome; conditions: read-out: Stability
Outline: as §2

[23] = system: Trypanosoma cruzi; assay: Antitrypanosomal activity against Trypanosoma cruzi trypomastigote infected in mouse NIH/3T3 cells at 0.4 uM incubated for 3 days post infection by DAPI-staining based immunofluorescence assay; assay type: functional, organism-based; conditions: NIH3T3
Outline: as §1

[24] = system: Trypanosoma cruzi; assay: Antitrypanosomal activity against Trypanosoma cruzi Y infected in […] cells after 24 hrs by luciferase reporter gene assay; assay type: functional, organism-based
Outline: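 Y strain expressing firefly luciferase, trypomastigotes from LLC-MK2 cultures, infecting NIH/3T3 host cells (50 000 cells and 50 000 parasites per well). Drug added at infection (top 50 μM, DMSO <0.5%, duplicates) and washed out at 24, 48 or 72 h. D-luciferin at 150 μg/mL final added at 96 h, luminescence read 1 s. EC50 relative to 4 μM amphotericin B maximal inhibition.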

[25] = system: Trypanosoma cruzi; assay: Antitrypanosomal activity against Trypanosoma cruzi Tulahuen […] after 24 hrs by beta-galactosidase reporter gene assay; assay type: functional, organism-based; conditions: LLC-MK2
[26] = Metabolic stability in mouse microsomes after 20 mins; assay type: ADME, Microsome; conditions: read-out: Stability
Outline: as §2

Row | Compound | EC50 [1] | selectivity ratio [3] | EC50 [4] | also measured
1 | Cc1cc(OCCCCn2ccnc2)cc(C)c1Cl | 0.0051 µM |  |  | 
2 | Cc1ccccc1Oc1cccc(Cn2ccnc2)c1 | 0.711 µM | 112 | 79.3 µM | Kd [2]: 0.18 µM
3 | Cc1cc(Oc2cccc(Cn3cccn3)c2)cc(C)c1Cl | 2.8 µM |  | > 100 µM | 
4 | Cc1cc(OCCCCCCn2ccnc2)cc(C)c1Cl | 0.023 µM |  |  | 
5 | Cc1nnc(Cc2cccc(Oc3cc(C)c(Cl)c(C)c3)c2)s1 | 2.2 µM |  | 3.8 µM | 
6 | c1ccc(Oc2cccc(Cn3ccnc3)c2)cc1 | 1.63 µM | > 60 | > 100 µM | 
7 | Cc1cccc(OCCCCCn2ccnc2)c1 | 0.443 µM |  |  | 
8 | Cc1cc(Oc2cccc(CN3CCN(C)CC3)c2)cc(C)c1Cl | 6.2 µM |  | 29.7 µM | 
9 | Cc1cc(Oc2cccc(Cn3cnnc3)c2)cc(C)c1Cl | 11.2 µM |  | > 100 µM | 
10 | Cc1nnc(-c2cccc(Oc3cc(C)c(Cl)c(C)c3)c2)s1 | 12.3 µM |  | > 100 µM | 
11 | Clc1ccc(Oc2cccc(Cn3ccnc3)c2)cc1 | 0.65 µM | > 150 | > 100 µM | 
12 | Cc1cc(Oc2cccc(CN3CCOCC3)c2)cc(C)c1Cl | 3.7 µM |  | > 100 µM | 
13 | Cc1cc(Oc2cccc(Cn3cnc4ccccc43)c2)cc(C)c1Cl | 3.7 µM |  | 40 µM | 
14 | O=C(N[C@@H](Cn1ccnc1)c1ccccc1)c1ccc(-c2ccc(Cl)cc2)cc1 |  |  |  | Kd [2]: 0.07 µM
15 | Cc1cc(Oc2cccc(Cn3nccn3)c2)cc(C)c1Cl | 5.4 µM |  | > 100 µM | 
16 | Cc1cc([N+](=O)[O-])ccc1Nc1cccc(Cn2ccnc2)c1 | 0.072 µM | > 1000 | > 100 µM | 
17 | O=C(Cn1ccnc1[N+](=O)[O-])NCc1ccccc1 [BENZNIDAZOLE] | 1.9 µM |  | > 50 µM | Activity [5]: Active; Activity [6]: Active; Activity [7]: Active

Row | Compound | EC50 [1] | selectivity ratio [3] | EC50 [4] | also measured
18 | Cc1cc(Oc2cccc(Cn3ccnc3)c2)cc(C)c1Cl | 0.08 µM | 169 | 13.5 µM | Kd [2]: 0.067 µM; permeability [8]: 20.97 ×10⁻⁶ cm/s; inhibition at 10 µM [9]: 94%; inhibition at 1 µM [10]: 19%; Stability [11]: -9.7%; PPB [12]: > 99.8%; Stability [13]: 4%; PPB [14]: > 99.8%; Stability [15]: Stable; Stability [16]: Stable; Stability [17]: Stable; Stability [18]: Stable; Stability [19]: Stable; Stability [20]: Stable; remaining at 20 min [21]: 39%; remaining at 20 min [22]: 36%; Activity [23]: Active; Activity [24]: Active; Activity [25]: Active; remaining at 20 min [26]: 29%
19 | Cc1cc(Oc2cccc(Cn3cc4ccccc4n3)c2)cc(C)c1Cl | 9.8 µM |  | > 100 µM | 
20 | Cc1cc(Oc2cccc(Cn3ccc4ccccc43)c2)cc(C)c1Cl | 10.7 µM |  | > 100 µM | 
21 | c1ccc(-c2cccc(Oc3cccc(Cn4ccnc4)c3)c2)cc1 | 0.282 µM | 121 | 34 µM | 
22 | Clc1ccc(COc2cccc(Cn3ccnc3)c2)cc1 | 0.042 µM | 1810 | 76.2 µM | 
23 | Cc1nnc(Cc2cccc(Oc3cc(C)c(Cl)c(C)c3)c2)o1 | 3.4 µM |  | 6.2 µM | 
24 | Cc1cc(Oc2cccc(Cn3ccnn3)c2)cc(C)c1Cl | 1.1 µM |  | 66.8 µM | 
25 | Cc1cccc(Oc2cccc(Cn3ccnc3)c2)c1 | 0.33 µM | 238 | 78.7 µM | 
26 | Cc1cc(Oc2cccc(Cn3cncn3)c2)cc(C)c1Cl | 1.1 µM |  | 75.9 µM | 
27 | Cc1cc(C)cc(Oc2cccc(Cn3ccnc3)c2)c1 | 0.33 µM | > 300 | > 100 µM | 
28 | Clc1ccc(CCOc2cccc(Cn3ccnc3)c2)cc1 | 0.53 µM | 134 | 71.1 µM | 
29 | COc1cccc(Nc2cccc(Cn3ccnc3)c2)c1 | 0.167 µM | > 500 | > 100 µM | Kd [2]: 0.21 µM
30 | Cc1cc(Oc2cccc(Cn3ncc4ccccc43)c2)cc(C)c1Cl | 13.4 µM |  | > 100 µM | 
31 | Cc1cc(OCCCCCn2ccnc2)cc(C)c1Cl | 0.0025 µM |  |  | 
32 | O=C(Nc1cccc(Cl)c1)Nc1ccccc1-n1ccnc1 | 0.461 µM |  |  | 
33 | Cc1nnc(-c2cccc(Oc3cc(C)c(Cl)c(C)c3)c2)o1 | 14.1 µM |  | 46.1 µM | 
